These results are taken from ChEMBL document CHEMBL1147484, “SAR of benzoylpyridines and benzophenones as p38alpha MAP kinase inhibitors with oral activity” (Bioorg Med Chem Lett, 2004).

In data set [1] the target is Mitogen-activated protein kinase 14 (Mus musculus, UniProt P47811). Put plainly: Inhibition of murine His-Mitogen-activated protein kinase p38 alpha phosphorylation.
Data set [2] deals with Mus musculus. Description: Inhibition of […] induced TNF-alpha release in mice upon oral administration. It counts as functional.
The nature of data set [3]: Volume of distribution in steady state was determined in rat. The data set is classed as ADME, organism-based. To be noted: in vivo, read-out: Vss. The essentials: (§1)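 Pharmacokinetics were determined in rat. Cmax was measured after a 1 mg/kg oral dose. Oral bioavailability, terminal half-life and steady-state volume of distribution (Vss, L/kg) were reported.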
Data set [4] deals with Rattus norvegicus. Description: Dose required to inhibit bovine nasalseptum type II collagen induced arthritis in rats after administration on day 13. The data set is classed as functional. The conditions noted are these: 312 h.
The nature of data set [5]: Peak plasma concentration at 1 mg/kg peroral administration. The data set is classed as ADME, organism-based. Also noted: dose 1 mg/kg, route oral. To be noted: rat, po. An outline of the steps:
as §1

The subject of data set [6] is Rattus norvegicus. Description: Percent swelling of joints in rats immunized with Mycobacterium tuberculosis was determined on day 20 after 25 mg/kg peroral administration. It counts as functional. The conditions noted are these: route oral. The essentials: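 Female Wistar rats immunized with Mycobacterium tuberculosis at day 0 (adjuvant-induced arthritis); oral dosing 25 mg/kg twice daily from day 14 to 20; joint swelling measured on day 20, expressed as % inhibition of swelling.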

Data set [7] in a line: Oral bioavailability. It counts as ADME, organism-based. The conditions noted are these: rat, in vivo. The essentials: as §1
Data set [8] concerns Mus musculus. Put plainly: Dose required to inhibit […] induced TNF-alpha release in mice upon oral administration. It counts as functional.
The target of data set [9] is Prostaglandin G/H synthase 1 (Homo sapiens, UniProt P23219). Description: Inhibition of human prostaglandin G/H synthase 1.
Prostaglandin G/H synthase 1, sequence (P23219 whole entry): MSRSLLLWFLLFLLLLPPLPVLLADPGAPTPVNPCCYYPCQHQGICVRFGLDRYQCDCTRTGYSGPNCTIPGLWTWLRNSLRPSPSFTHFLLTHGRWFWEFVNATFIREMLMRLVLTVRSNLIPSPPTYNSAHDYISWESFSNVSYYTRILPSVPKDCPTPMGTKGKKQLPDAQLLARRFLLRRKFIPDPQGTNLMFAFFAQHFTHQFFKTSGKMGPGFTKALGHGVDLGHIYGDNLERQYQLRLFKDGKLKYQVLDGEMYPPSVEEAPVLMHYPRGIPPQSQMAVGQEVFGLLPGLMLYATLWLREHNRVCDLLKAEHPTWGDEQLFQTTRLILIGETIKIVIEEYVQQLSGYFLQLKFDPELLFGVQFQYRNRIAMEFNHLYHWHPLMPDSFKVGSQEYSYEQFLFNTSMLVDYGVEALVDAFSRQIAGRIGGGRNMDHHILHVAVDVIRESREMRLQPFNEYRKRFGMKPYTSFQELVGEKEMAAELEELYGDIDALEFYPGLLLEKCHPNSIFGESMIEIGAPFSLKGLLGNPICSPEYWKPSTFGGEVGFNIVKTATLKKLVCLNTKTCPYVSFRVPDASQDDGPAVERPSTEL
The target of data set [10] is Cytochrome P450 3A4 (Homo sapiens, UniProt P08684). Description: Inhibition of human cytochrome P450 3A4. It counts as ADME.
The target of data set [11] is Cytochrome P450 2D6 (Homo sapiens, UniProt P10635). Put plainly: Inhibition of human cytochrome P450 2D6. It counts as ADME.
Cytochrome P450 2D6, sequence (P10635 whole entry): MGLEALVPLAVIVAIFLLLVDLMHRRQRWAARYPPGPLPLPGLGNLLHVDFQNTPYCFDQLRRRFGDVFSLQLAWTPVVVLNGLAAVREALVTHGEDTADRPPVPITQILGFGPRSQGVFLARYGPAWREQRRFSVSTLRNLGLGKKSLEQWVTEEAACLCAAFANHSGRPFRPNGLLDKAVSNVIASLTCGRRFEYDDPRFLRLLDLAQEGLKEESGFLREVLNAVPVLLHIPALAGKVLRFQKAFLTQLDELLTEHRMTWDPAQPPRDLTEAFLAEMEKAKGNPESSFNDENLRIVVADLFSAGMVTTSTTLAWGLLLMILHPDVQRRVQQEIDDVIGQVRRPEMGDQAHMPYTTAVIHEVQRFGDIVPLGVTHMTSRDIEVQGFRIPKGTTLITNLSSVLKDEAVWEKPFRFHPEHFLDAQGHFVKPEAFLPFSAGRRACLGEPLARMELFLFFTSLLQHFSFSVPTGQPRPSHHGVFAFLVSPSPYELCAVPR
Data set [12] has as its target Cytochrome P450 2C9 (Homo sapiens, UniProt P11712). Put plainly: Inhibition of human cytochrome P450 2C9. It counts as ADME.
The target of data set [13] is T1, Cytochrome P450 1A2 (Homo sapiens, UniProt P05177).
T1 sequence (P05177 whole entry): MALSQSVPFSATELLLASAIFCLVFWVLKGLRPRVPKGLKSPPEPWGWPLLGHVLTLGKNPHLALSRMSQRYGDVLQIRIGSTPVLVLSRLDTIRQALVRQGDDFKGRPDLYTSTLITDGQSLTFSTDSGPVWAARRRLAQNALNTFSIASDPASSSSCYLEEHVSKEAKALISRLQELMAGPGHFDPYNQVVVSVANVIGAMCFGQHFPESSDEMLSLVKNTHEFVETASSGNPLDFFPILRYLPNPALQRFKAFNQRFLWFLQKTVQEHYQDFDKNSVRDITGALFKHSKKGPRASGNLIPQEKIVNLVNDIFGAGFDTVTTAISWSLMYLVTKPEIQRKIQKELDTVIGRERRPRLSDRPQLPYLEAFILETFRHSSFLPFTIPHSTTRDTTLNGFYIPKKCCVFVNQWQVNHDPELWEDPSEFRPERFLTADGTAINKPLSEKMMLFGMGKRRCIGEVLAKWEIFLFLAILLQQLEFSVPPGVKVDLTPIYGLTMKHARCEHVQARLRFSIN
Put plainly: Inhibition of human cytochrome P450 1A2. The data set is classed as ADME.

Data set [14] deals with Mitogen-activated protein kinase 9 (Homo sapiens, UniProt P45984). Description: Inhibit of human c-Jun N-terminal kinase 2.
Mitogen-activated protein kinase 9, sequence (P45984 whole entry): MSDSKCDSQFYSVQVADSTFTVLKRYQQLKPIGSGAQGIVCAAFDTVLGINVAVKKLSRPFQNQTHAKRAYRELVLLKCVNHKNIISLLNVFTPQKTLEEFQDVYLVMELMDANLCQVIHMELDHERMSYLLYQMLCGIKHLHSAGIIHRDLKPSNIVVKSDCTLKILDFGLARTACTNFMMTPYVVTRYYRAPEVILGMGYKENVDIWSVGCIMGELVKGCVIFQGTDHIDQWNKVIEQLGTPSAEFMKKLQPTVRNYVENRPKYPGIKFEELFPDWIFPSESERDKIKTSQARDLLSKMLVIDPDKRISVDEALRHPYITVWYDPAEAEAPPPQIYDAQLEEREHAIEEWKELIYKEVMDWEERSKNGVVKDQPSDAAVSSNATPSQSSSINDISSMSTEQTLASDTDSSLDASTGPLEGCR
The target of data set [15] is Hepatocyte growth factor receptor (Homo sapiens, UniProt P08581). Description: Inhibit of human Met proto-oncogene tyrosine kinase.
Data set [16] addresses RAF proto-oncogene serine/threonine-protein kinase (Homo sapiens) (UniProt P04049). Put plainly: Inhibition of human RAF proto-oncogene serine/threonine-protein kinase at 10 uM.
The target in data set [17] is Proto-oncogene tyrosine-protein kinase Src (Homo sapiens) (UniProt P12931). Description: Inhibition of human c-Src at 10 uM.
Data set [18] addresses T2, Epidermal growth factor receptor (Homo sapiens, UniProt P00533). Description: (§2) Inhibition of human Epidermal growth factor receptor.
Data set [19] has as its target Insulin-like growth factor 1 receptor (Homo sapiens) (UniProt P08069). Description: Inhibition of human insulin-like growth factor I receptor at 10 uM.
Data set [20] has as its target T2, Epidermal growth factor receptor. Described as §2. The source holds these as a separate data set.
The target is the same in data set [21]. To be noted: 10 uM.
The target of data set [22] is Fibroblast growth factor receptor (Homo sapiens) (UniProt P22607+P11362+P22455+P21802). Description: Inhibitory activity against human FGFR at 10 uM. It counts as protein assay.
Data set [23] deals with Cyclin-dependent kinase 1 (Homo sapiens) (UniProt P06493). Description: Inhibition of human cyclin-dependent kinase 1 at 10 uM.
Data set [24] deals with Mast/stem cell growth factor receptor Kit (Homo sapiens) (UniProt P10721). Description: Inhibition of human c-Kit kinase. The conditions noted are these: concentration not given here.

T2 sequence (P00533 whole entry): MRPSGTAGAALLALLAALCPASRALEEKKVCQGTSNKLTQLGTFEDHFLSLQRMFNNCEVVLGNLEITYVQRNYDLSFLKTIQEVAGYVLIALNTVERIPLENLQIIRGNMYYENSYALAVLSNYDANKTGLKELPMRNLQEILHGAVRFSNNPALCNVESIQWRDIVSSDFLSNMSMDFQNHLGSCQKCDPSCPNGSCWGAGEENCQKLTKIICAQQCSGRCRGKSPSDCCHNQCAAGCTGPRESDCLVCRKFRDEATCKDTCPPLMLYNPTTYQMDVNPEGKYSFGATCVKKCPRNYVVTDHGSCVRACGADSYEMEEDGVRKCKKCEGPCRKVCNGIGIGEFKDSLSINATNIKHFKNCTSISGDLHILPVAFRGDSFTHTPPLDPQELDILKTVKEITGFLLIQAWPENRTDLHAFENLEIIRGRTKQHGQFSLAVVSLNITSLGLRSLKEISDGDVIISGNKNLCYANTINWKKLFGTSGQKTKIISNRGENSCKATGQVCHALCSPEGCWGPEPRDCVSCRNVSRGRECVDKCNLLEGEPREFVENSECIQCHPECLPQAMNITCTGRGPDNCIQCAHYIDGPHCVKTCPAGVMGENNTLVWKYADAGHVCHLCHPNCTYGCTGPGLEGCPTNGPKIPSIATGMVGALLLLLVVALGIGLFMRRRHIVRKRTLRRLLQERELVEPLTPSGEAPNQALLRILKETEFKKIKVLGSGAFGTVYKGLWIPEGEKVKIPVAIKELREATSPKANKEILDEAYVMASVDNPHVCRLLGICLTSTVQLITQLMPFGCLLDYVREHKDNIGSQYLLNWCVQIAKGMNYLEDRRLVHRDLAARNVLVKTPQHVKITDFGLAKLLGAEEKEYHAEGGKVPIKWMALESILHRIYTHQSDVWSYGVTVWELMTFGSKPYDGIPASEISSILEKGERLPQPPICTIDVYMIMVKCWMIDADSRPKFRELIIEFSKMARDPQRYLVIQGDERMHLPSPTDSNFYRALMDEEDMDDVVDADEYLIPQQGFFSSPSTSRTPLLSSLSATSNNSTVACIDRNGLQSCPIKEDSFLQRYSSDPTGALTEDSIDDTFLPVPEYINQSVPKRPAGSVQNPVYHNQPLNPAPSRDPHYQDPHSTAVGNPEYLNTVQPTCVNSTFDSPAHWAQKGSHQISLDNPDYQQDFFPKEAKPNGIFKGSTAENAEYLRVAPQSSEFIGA
Mitogen-activated protein kinase 14, sequence (P47811 whole entry): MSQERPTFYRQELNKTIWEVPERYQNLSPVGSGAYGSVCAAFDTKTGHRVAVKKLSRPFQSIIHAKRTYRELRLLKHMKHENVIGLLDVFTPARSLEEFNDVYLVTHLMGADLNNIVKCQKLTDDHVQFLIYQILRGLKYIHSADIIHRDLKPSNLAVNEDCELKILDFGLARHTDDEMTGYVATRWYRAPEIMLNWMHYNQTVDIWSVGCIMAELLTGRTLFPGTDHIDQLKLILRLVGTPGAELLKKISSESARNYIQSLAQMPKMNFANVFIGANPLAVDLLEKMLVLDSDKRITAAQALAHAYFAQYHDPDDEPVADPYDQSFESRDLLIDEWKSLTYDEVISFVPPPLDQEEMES
Cytochrome P450 2C9, sequence (P11712 whole entry): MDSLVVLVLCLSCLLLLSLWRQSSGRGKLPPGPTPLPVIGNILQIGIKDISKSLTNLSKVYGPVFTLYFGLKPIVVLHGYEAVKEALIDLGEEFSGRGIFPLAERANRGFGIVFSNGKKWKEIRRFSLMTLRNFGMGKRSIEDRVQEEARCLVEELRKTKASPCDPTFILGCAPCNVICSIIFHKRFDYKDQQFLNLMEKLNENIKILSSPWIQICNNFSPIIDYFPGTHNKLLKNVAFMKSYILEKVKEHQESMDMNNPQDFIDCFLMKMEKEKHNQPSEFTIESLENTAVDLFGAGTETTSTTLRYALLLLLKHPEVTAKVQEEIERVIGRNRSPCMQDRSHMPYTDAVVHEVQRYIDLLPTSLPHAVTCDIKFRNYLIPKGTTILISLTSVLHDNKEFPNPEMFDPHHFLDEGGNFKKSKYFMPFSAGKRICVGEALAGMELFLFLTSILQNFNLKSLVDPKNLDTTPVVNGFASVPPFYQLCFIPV
Insulin-like growth factor 1 receptor (Homo sapiens), sequence (P08069 31-736 limits assumed): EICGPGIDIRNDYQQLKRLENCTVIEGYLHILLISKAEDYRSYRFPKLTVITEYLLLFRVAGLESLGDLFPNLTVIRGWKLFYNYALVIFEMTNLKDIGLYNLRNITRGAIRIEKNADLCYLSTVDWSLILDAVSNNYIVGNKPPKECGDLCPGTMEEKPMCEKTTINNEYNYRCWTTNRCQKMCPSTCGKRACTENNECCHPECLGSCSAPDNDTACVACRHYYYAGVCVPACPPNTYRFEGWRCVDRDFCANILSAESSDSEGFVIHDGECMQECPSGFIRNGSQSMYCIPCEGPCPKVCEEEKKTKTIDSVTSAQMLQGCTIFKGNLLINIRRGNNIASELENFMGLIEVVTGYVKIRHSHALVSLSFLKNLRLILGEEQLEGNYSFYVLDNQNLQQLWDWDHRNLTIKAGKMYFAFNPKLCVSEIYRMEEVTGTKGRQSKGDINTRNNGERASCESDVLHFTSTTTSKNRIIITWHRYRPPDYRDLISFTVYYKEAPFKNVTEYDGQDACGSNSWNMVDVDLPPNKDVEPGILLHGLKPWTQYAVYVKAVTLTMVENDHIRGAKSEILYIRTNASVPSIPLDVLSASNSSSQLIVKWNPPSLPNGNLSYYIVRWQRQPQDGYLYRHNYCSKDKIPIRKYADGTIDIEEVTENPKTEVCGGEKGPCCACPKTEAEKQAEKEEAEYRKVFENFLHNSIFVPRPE
Insulin-like growth factor 1 receptor (Homo sapiens), sequence (P08069 741-1367 limits assumed): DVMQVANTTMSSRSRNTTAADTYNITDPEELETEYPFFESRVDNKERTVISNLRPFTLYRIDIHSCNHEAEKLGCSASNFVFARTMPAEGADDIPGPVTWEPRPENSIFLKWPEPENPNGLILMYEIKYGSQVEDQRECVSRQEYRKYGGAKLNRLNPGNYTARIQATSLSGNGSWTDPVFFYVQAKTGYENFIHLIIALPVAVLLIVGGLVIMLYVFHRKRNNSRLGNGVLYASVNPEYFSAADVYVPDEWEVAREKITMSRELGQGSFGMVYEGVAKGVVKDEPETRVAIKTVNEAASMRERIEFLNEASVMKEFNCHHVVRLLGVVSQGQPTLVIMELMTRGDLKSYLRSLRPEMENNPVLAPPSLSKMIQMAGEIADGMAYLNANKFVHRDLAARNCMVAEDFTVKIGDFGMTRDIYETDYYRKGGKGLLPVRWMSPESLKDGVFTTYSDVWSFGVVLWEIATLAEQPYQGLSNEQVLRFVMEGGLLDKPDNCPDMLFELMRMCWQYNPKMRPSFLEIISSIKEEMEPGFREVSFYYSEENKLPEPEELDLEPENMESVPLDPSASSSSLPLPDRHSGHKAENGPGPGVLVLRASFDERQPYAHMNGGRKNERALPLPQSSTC

In turn, `CC(C)(N)CCc1ccc(Cl)c(C(=O)c2ccc(Nc3ccc(F)cc3F)nc2)c1` yielded an IC50 in [1] of 160 µM.
In data set [1], `COc1ccc(CCC(C)(C)O)cc1C(=O)c1ccc(Nc2ccc(F)cc2F)nc1` yielded an IC50 of 479 µM.
The compound `COc1ccc(CCC(C)(C)N)cc1C(=O)c1ccc(Nc2ccc(F)cc2F)cc1` yielded an IC50 in [1] of 113 µM. Besides, in data set [2], the Inhibition is recorded as 0%.
On to `COc1cc2[nH]c(C)nc2cc1C(=O)c1ccc(Nc2ccc(F)cc2F)nc1`, for which the Vd in data set [3] came to 1.1 L/kg. Further, the ED50 in data set [4] stood at 8.6 mg/kg. This compound also had an IC50 in data set [1] of 21 µM. Besides, in data set [2], the Inhibition came out at 57%. The compound further returned a Cmax in data set [5] of 607 nM. The Swelling in [6] was found to be 70%. Moreover, in data set [7], the bioavailability stood at 54%.
Consider `O=C(c1ccc(Nc2ccc(F)cc2F)cc1)c1ccccc1Cl`, for which, in data set [1], the IC50 came out at 11 µM. For the same compound, the Inhibition in data set [2] stood at 6%.
In data set [1], `COc1ccccc1C(=O)c1ccc(Nc2ccc(F)cc2F)cc1` yielded an IC50 of 38 µM. In addition, the Inhibition in [2] is 0%.
As for `O=C(c1ccc(Nc2ccc(F)cc2F)nc1)c1cc(Br)ccc1Cl`, the IC50 in data set [1] was 300 µM.
The same measure, in the same setting: to `O=C(c1ccc(Nc2ccc(F)cc2F)nc1)c1ccccc1Cl` belongs 101 µM.
In data set [1], `COc1ccc(C#CC(C)(C)N)cc1C(=O)c1ccc(Nc2ccc(F)cc2F)nc1` gave an IC50 of 8 µM. The Inhibition in data set [2] is 91%. In [6], this compound returned a Swelling of 52%.
`COc1ccc(C#CC(C)(C)O)cc1C(=O)c1ccc(Nc2ccc(F)cc2F)nc1` had an IC50 in data set [1] of 54 µM. For the same compound, the Inhibition in data set [2] is recorded as 88%. This compound gave a Swelling in [6] of 23%. Also, the ED50 in [8] was 23 mg/kg.
`CC(C)(N)C#Cc1ccc(Cl)c(C(=O)c2ccc(Nc3ccc(F)cc3F)nc2)c1` had an IC50 in [1] of 19 µM. In [2], this compound returned an Inhibition of 50%. Moreover, the Swelling in data set [6] was 36%.
Take `CC(C)(N)C#Cc1ccc(Cl)c(C(=O)c2ccc(Nc3ccc(F)cc3F)cc2)c1`: the midpoint of inhibition in data set [1], the IC50, lay at 6 µM. Also, the Inhibition in data set [2] turned out to be 85%.
Turning to `Cc1nc2cc(C(=O)c3ccc(Nc4ccc(F)cc4F)cc3)c(Cl)cc2[nH]1`, in data set [1], the IC50 was found to be 0.7 µM. In [2], this compound gave an Inhibition of 93%. Besides, in [6], the Swelling worked out at 46%.
In the case of `COc1cc2nc(C)[nH]c2cc1C(=O)c1ccc(Nc2ccc(F)cc2F)cc1`, the IC50 in [1] is 5 µM; in data set [9], above 80 µM; in [10], above 2 µM; in [11] it was above 2 µM; in data set [12], above 2 µM; in data set [13], above 2 µM. The compound further came in with an IC50 in [14] above 10 µM.
For `COc1ccc(C#CC(C)(C)N)cc1C(=O)c1ccc(Nc2ccc(F)cc2F)cc1`, the IC50 is 1.5 µM in data set [15]; 14 µM in [1]; above 80 µM in data set [9]; above 2 µM in data set [10]; above 2 µM in data set [11]; 8.8 µM in data set [18]. The IC50 is above 2 µM in data set [12], above 2 µM in data set [13], 4.4 µM in data set [20] and above 10 µM in data set [14]. Moreover, the inhibition is 0% in data set [16], -10% in data set [17] and 0% in data set [19]. Also, the Vd in data set [3] came to 9 L/kg. The compound further gave an Inhibition in [2] of 95%. In addition, the Cmax in data set [5] turned out to be 59 nM. This compound also showed a Swelling in data set [6] of 51%. Further, in data set [7], the bioavailability is 46%.
Take `COc1ccc(CCC2(O)CCN(C)CC2)cc1C(=O)c1ccc(Nc2ccc(F)cc2F)cc1`: the IC50 in [1] turned out to be 51 µM. The same compound displayed an Inhibition in [2] of 0%.
`Cc1nc2cc(C(=O)c3ccc(Nc4ccc(F)cc4F)nc3)c(Cl)cc2[nH]1`: the IC50 in [1] worked out at 8 µM. The same compound had an Inhibition in data set [2] of 91%. Further, the Swelling in data set [6] stood at 40%.
On to `COc1cc2[nH]c(C)nc2cc1C(=O)c1ccc(Nc2ccc(F)cc2F)cc1`, for which the inhibition in data set [21] is -10%; in data set [22] it was 0%; in data set [23] it was 0%; in [24], 0%; in data set [17] it was 0%; in data set [19], 0%. Moreover, the Inhibition in data set [2] amounted to 90%. In data set [6], this compound returned a Swelling of 50%.
For `COc1ccc(/C=C/C2(O)CCN(C)CC2)cc1C(=O)c1ccc(Nc2ccc(F)cc2F)cc1`, the IC50 in data set [1] was 1 µM. Besides, the Inhibition in data set [2] amounted to 68%. The compound further registered a Swelling in data set [6] of 47%.

As usually defined, the IC50 is the point on the concentration scale where inhibition reaches its midpoint. A lower IC50 goes with higher potency. As usually defined, the Inhibition is the change of the read-out against control, counted positive when it falls. A high value points to a strong effect. Broadly, the ED50 is the dose at which the effect has come halfway, by size or by number of responders. The low end stands for greater potency, the high end for weaker potency. One may read the Cmax as the maximum level reached in the sampled fluid or tissue. One may read the bioavailability as dose-corrected exposure relative to a reference, in per cent. High values mean good availability, low ones poor availability. As a reminder, the inhibition is the relative decrease from the control value, in per cent.
